NS3 helicase inh: HCV NS3 helicase inhibition. hit rate 0.56% among 290,000. NS3 helicase DNA unwinding, Cy5 molecular beacon fluorescence. inhibition, % at 10.9 µM;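 active = inhibition above the mean of all tested compounds plus 3 SD, set per campaign, cut at about 35% in these data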;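 also: 0% = DMSO wells and 100% = thioflavine S control wells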
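System: Hepatitis C virus NS3 helicase domain fragment enzyme | Reagent: Annealed dual-labelled DNA beacon duplex, ATP-started | Compound dosing: 10.9 µM single point, 0.8% DMSO | Incubation: 1 h reaction at 25 °C, ATP-initiated | Technique: Cy5 fluorescence | Evaluation: Percent inhibition from t60/t0 fluorescence ratio | Benchmarks: Low DMSO, high thioflavine S at 110 µM | Replication: Singlicate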
ZTA DNA inh: counter-screen for EBNA-1 inhibitors: inhibitors of Epstein-Barr virus ZTA | P03206 | ZTA-DNA binding, fluorescence polarization | inhibition, % at 11 µM | hit rate 0.15% among 320,000; in the data active = inhibition above about 33%
Target sequence (P03206 whole entry, looked up): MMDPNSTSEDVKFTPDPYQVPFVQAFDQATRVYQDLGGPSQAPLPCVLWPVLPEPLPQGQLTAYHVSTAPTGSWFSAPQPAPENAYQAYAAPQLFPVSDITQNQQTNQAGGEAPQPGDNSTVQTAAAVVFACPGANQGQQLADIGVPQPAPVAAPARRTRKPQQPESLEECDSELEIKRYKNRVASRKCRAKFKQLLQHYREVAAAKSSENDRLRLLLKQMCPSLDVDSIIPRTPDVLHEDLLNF
core dimer inh: blocks dimerization of HCV core protein. TR-FRET GST/Flag-core106 dimerization, 1536-well. hit rate 0.33% among 300,000. inhibition, % at 5 µM;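 active = inhibition above the mean of all tested compounds plus 3 SD, set per screening campaign, cut at about 45% in these data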
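Assay system: GST-tagged and Flag-tagged HCV core protein residues 1-106 / Times: compound-protein-antibody incubation 4 h at 22.5 °C / Signal: time-resolved FRET, ex 340 nm, em 617 and 671 nm / Evaluation: % inhibition based on acceptor/donor emission ratio / Benchmarks: wells lacking GST-core106 and wells with excess unlabelled core106 / Repeats: singlicate, one well per compound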
EBNA-1 inhibitor: blocks EBNA-1 binding to DNA | hit rate 0.34% among 300,000 | AID 1950 | inhibition, % at 14.8 µM | EBNA-1 DNA binding, fluorescence polarization; in the data active = inhibition above about 28%
* hit, by the source's call; x = no result given; + = active, no number. Sampled rows, rich in hits. Any-hit rate of the full collection: about 1.2%.

SMILES | NS3 helicase inh | ZTA DNA inh | core dimer inh | EBNA-1 inhibitor
COc1ccc(/C=N/NC(=O)c2nn(-c3ccc(C)c(C)c3)c(=O)c3ccccc23)cc1 | 9 | -8 | 56* | -9
CC(=O)N1CCN(C(=O)c2ccccc2NS(=O)(=O)c2ccc(F)cc2)CC1 | x | -8 | x | x
N#Cc1cc([N+](=O)[O-])ccc1Oc1cccc(/C=N/NC(=O)c2cccc(Cl)c2)c1 | -9 | 1 | 50* | 0
O=C(Nc1ccc(Cl)cc1)[C@@H]1[C@@H]2C(=O)N(c3ccc4ccccc4c3)C(=O)[C@@H]2[C@H]2C=CC=NN21 | 9 | 0 | 60* | -8
c1ccc(OCc2nn3c(-c4n[nH]c5c4CCC5)nnc3s2)cc1 | x | 7 | 47* | -4
O=C(c1cccc(-n2cccc2)c1)N1CCN(S(=O)(=O)c2ccccc2)CC1 | x | 1 | 65* | 16
Cc1cc(C(=O)COC(=O)c2ccc3c(c2)NC(=O)CS3)c(C)n1CCc1ccc(Cl)cc1 | -6 | -5 | 48* | 27
COc1ccc(S(=O)(=O)Nc2cc(Sc3ncn[nH]3)c(O)c3ccccc23)cc1 | 7 | x | x | x
Nc1ccc2nc3c(=O)n(CCc4ccccc4)c(=O)[nH]c3nc2c1 | 19 | -7 | -3 | -13
Cc1nn(Cc2ccccc2)c(C)c1NC(=O)CCCn1nc([N+](=O)[O-])cc1C | -3 | -14 | -1 | -6
Cc1cccc(-c2nc(=S)c3c(n2Cc2ccco2)CCCC3)c1 | 1 | 14 | 64* | 10
CCNc1nc(NCC)n2c(SC(C(=O)Nc3cc(C)ccc3OC)c3ccccc3)nnc2n1 (stereo not drawn) | 4 | -4 | 10 | 1
C=CCn1c(C)cc(C(=O)Cn2ncc(Cl)c(Cl)c2=O)c1C | 28 | 7 | 51* | 4
Cc1ccc(/C=N\NC(=O)C2CC(=O)N(c3ccccc3)C2)o1 (stereo not drawn) | 3 | -6 | -3 | -8
Cc1cccc(N2CCN(C(=O)CSc3ccsc3[N+](=O)[O-])CC2C)c1 (stereo not drawn) | -3 | -15 | 57* | 7
CCN(CC)S(=O)(=O)c1ccc2c(c1)nc(CCC(=O)Nc1ccc(N3CCOCC3)cc1)n2C | 29 | 4 | 27 | 0
Cc1ccc(S(=O)(=O)Nn2c(C)ccc2C)cc1 | 7 | -22 | 67* | -7
COc1ccc(Cn2nnnc2CN(Cc2cc3cc(C)ccc3[nH]c2=O)C2CCCC2)cc1 | 0 | 2 | 8 | -7
O=C(COC(=O)c1cccc(S(=O)(=O)N2CCc3ccccc3C2)c1)NCc1ccco1 | 11 | -10 | 51* | 4
Cc1cccc(NC(=O)COC(=O)CSc2ccccc2)c1C | x | 6 | x | x
CCSc1nnc(NC(=O)C2Cc3ccccc3CN2C(=O)c2ccco2)s1 (stereo not drawn) | 11 | 4 | 85* | -3
Cc1cc(NC(=O)c2ccc(S(=O)(=O)N3CCc4ccccc43)cc2)no1 | -1 | 16 | 72* | 3
Cc1ccccc1OCCNC(=O)/C=C/c1ccc([N+](=O)[O-])cc1 | -5 | 15 | 9 | 3
Cc1ccc(-c2c(C(=O)Nc3ccccc3C)c(C)[nH]c(=S)c2C#N)o1 | 39* | 5 | 41 | 4
O=C(/C=C/c1ccc(NC(=O)c2ccccc2-c2ccccc2C(=O)O)cc1)c1ccccc1 | 26 | 41* | 35 | 3
SMILES | NS3 helicase inh | ZTA DNA inh | core dimer inh | EBNA-1 inhibitor
O=C(Nc1ccc2c(c1)OCO2)c1cccc2c1C(=O)N(Cc1cccnc1)C2 | 1 | -2 | 54* | -13
CCOc1ccc(NC(=O)C2CC(=O)N3CCCN=C3S2)cc1 (stereo not drawn) | 6 | -22 | 50* | -1
O=C(N/N=C/C=C/c1ccc([N+](=O)[O-])cc1)c1cccs1 | -2 | 0 | 49* | 2
CCOc1ccc(Oc2ccc(C(F)(F)F)cc2NC(=O)C2=COCCO2)cc1 | x | 0 | x | x
CCOC(=O)N1CCN(c2cc(NCCC(=O)O)c3c4c(onc24)-c2ccccc2C3=O)CC1 | 36* | 177* | -60 | 118*
CCn1c(CSc2nnc(-c3cccnc3)n2-c2ccccc2C)nc2cc(C(=O)O)ccc21 | -3 | + | 2 | 124*
O=c1[nH]c(Nc2ccccc2)cc2ccccc12 | 2 | 32 | 34 | -13
COc1cc(SC)ccc1C(=O)N(Cc1ccccc1)c1ccccn1 | 3 | 0 | 5 | -4
Clc1ccc(Cn2c(/C=C/c3ccco3)nc3ccccc32)cc1 | 23 | -8 | 58* | 9
Cc1cccc(NC(=S)/N=C(\N)Nc2nc(C)c3ccc(C)cc3n2)c1 | 11 | 9 | 48* | 13
COc1ccc(Cl)cc1NC(=O)c1cc(-c2ccco2)on1 | 18 | 2 | 63* | -2
CC(C)c1ccc(-c2nn(-c3ccccc3)cc2C2C(C#N)=C(N)OC3=C2C(=O)CC(C)(C)C3)cc1 (stereo not drawn) | 31 | 19 | 48* | -4
COc1cc(-c2ccc3c(=O)c4ccccc4n(C)c3c2)cc(OC)c1OC | -11 | 8 | 17 | 9
COc1ccc(CC(NC(C)=O)C(=O)NC2CCN(C(=O)Nc3ccccc3C)CC2)cc1OC (stereo not drawn) | 10 | 4 | -3 | 11
COc1cc2c(cc1OC)C1(Nc3c-2c(Cc2ccccc2)nn3-c2ccccc2)C(=O)Nc2ccccc21 (stereo not drawn) | 1 | 3 | 58* | -6
CC(C)(C)CN1CCNC(=O)C1CC(=O)NCCN1CCCc2ccccc21 (stereo not drawn) | -3 | 6 | 2 | -7
COc1ccc(C(=O)N/C(=C/c2cccc3ccccc23)C(=O)NCCc2c[nH]c3ccccc23)cc1OC | -2 | 16 | 39 | 113*
C/C(=C\c1ccccc1)C(=O)Nc1ccc(Cl)cn1 | -6 | -2 | 0 | 5
Cc1nc2ccccc2c(=O)n1/N=C/c1ccccc1OC(F)F | 4 | 20 | 2 | 11
Cc1ccc(/C([O-])=C(/C(=S)NCc2ccco2)[n+]2ccccc2)cc1 | 6 | -1 | 42 | 0
NS(=O)(=O)c1ccc(CCNC(=O)c2ccc[nH]c2=S)cc1 | -7 | 3 | -3 | 1
Cc1cccc(N2CCN(C(=O)/C=C/c3cccs3)CC2C)c1 (stereo not drawn) | -6 | -6 | 6 | -5
CN(CC(=O)Nc1ccccc1Br)C(=O)c1sccc1-c1ccccc1 | x | -1 | x | x
CC(=O)c1ccc(NC(=O)c2ccc(NC(=O)c3ccco3)cc2)cc1 | -15 | 16 | 9 | 15
Cc1ccc(S(=O)(=O)CCC(=O)Nc2cccc(S(=O)(=O)N3CCCCCC3)c2)cc1 | x | 5 | x | x
N#Cc1ccsc1NC(=O)COc1ccc(-c2nnco2)cc1 | 4 | 18 | 96* | 5
Cc1cccc(C(=O)NNC(=O)c2cc3cc4ccccc4nc3s2)c1 | 0 | 10 | 25 | 15
O=C(CSc1ccc(Cl)cc1)c1ccco1 | 9 | -7 | 49* | 5
CC1CCc2c(sc(NC(=O)c3ccc(Cn4cc([N+](=O)[O-])cn4)o3)c2C#N)C1 (stereo not drawn) | 13 | 0 | 85* | 6

Screening results deposited in PubChem by The Scripps Research Institute Molecular Screening Center.
